Assay results taken from the M2OR odorant receptor database.

What was measured:
Conditions in all cases: stereoisomer not certain
[1] = target: T1, UniProt Q8VG27
T1 sequence (whole entry): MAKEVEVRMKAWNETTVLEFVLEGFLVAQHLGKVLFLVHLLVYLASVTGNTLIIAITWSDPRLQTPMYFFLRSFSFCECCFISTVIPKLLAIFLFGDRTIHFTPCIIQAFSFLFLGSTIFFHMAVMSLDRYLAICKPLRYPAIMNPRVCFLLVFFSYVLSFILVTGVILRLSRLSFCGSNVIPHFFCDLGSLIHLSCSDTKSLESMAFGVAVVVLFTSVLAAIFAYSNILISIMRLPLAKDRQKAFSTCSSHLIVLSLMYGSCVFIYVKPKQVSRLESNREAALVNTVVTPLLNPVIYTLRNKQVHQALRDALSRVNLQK
Method in brief: (§1)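 Each entry records the cell line, G-protein, co-transfected protein and tags used. Methods varied with the source, often transient luciferase assays in mammalian cell lines. A receptor–molecule pair is called responsive (active) if the original authors judged its signal statistically different from baseline and non-responsive (inactive) otherwise.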

[2] = target: T2, UniProt Q8VG53
T2 sequence (whole entry): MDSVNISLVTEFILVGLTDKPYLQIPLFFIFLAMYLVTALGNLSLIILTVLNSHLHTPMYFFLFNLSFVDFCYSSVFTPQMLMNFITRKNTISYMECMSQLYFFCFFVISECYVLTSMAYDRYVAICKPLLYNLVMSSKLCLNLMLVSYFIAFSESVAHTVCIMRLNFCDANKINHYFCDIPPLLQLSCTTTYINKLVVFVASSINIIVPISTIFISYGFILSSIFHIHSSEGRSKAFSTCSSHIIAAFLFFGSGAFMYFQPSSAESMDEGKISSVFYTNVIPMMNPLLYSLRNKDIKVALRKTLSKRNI
Method in brief: as §1

[3] = target: T3, UniProt Q8VG64
T3 sequence (whole entry): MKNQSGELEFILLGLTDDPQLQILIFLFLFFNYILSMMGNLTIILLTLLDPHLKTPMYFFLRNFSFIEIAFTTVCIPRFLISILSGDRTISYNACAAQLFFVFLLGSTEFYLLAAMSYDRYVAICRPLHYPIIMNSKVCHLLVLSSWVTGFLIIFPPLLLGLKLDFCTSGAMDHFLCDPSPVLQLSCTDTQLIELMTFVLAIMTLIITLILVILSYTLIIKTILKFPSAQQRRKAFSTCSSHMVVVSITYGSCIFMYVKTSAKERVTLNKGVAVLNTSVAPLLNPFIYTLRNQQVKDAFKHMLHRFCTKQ
Method in brief: as §1

[4] = target: T4, UniProt Q8VGB9
T4 sequence (whole entry): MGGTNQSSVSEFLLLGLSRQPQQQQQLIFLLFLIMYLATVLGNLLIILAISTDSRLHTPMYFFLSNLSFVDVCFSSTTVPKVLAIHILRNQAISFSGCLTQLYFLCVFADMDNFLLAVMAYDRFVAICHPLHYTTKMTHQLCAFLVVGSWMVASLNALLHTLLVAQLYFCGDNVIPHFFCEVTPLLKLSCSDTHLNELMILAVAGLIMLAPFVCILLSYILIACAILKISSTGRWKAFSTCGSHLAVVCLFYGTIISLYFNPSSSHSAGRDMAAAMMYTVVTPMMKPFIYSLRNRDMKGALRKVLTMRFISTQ
Method in brief: as §1

[5] = target: UniProt Q8VG28
Method in brief: as §1

[6] = target: T5, UniProt Q8VG49
T5 sequence (whole entry): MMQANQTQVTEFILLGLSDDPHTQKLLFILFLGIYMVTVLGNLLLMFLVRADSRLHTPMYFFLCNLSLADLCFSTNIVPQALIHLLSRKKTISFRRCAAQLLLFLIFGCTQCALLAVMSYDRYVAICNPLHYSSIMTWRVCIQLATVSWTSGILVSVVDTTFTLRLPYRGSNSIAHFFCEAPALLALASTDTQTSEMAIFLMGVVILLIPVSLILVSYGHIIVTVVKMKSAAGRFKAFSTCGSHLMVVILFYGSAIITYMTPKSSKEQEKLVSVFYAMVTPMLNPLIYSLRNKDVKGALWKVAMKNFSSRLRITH
Method in brief: as §1

[7] = target: T6, UniProt Q8VG77
T6 sequence (whole entry): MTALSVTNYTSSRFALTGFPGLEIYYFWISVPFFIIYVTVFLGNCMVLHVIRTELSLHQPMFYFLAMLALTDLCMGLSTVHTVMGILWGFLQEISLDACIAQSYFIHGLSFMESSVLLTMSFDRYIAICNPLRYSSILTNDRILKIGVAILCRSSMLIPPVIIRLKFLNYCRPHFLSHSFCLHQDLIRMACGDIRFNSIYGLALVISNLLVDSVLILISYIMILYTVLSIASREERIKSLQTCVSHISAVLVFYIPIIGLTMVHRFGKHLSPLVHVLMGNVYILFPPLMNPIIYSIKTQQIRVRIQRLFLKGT
Method in brief: as §1

[8] = target: T7, UniProt Q8VG96
T7 sequence (whole entry): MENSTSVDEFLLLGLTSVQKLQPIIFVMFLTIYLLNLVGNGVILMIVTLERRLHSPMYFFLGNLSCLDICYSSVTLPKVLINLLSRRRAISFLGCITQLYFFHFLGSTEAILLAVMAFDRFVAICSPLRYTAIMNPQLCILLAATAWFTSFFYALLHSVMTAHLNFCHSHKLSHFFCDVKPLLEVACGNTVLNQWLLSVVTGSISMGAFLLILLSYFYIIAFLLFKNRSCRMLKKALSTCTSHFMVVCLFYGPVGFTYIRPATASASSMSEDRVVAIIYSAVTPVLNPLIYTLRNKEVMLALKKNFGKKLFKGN
Method in brief: as §1

[9] = target: UniProt Q8VG74
Method in brief: as §1

[10] = target: UniProt Q8VGA9
Method in brief: as §1

Measured: odorant receptor agonist call

Sequence of UniProt Q8VG28 (Q8VG28 as listed by the source): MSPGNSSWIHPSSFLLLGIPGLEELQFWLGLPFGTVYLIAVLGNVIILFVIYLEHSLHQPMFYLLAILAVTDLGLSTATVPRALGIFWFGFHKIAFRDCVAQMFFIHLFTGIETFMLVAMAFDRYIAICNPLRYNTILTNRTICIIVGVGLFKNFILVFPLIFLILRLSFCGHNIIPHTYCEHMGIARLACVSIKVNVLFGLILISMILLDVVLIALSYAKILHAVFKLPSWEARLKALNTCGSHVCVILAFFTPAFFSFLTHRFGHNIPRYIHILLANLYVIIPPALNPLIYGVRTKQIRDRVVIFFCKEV
Sequence of UniProt Q8VGA9 (Q8VGA9 as listed by the source): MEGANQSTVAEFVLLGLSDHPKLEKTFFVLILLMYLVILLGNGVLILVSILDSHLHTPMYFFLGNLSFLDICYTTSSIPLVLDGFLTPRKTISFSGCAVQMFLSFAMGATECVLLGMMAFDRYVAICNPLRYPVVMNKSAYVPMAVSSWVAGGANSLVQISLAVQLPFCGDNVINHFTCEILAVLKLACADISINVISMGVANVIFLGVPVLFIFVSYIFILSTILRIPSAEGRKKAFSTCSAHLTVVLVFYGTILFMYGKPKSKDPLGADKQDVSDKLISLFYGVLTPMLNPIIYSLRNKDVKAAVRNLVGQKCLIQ
Sequence of UniProt Q8VG74 (Q8VG74 as listed by the source): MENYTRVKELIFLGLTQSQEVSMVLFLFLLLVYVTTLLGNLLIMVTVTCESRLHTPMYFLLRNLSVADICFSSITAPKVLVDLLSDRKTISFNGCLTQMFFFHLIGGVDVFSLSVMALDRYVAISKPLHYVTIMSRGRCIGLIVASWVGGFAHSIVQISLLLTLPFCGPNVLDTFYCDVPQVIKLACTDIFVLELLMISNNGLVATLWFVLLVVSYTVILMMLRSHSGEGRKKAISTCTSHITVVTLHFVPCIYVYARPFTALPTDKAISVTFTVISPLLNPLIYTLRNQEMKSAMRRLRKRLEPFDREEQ

CC(=O)OCc1ccc2c(c1)OCO2
inactive: [1] | [2] | [3] | [4]

CCCCCCC(=O)OCCCC
inactive: [1] | [2] | [3] | [4]

Cc1c(C)c(C)c(C=O)c(C)c1C
inactive: [1] | [2] | [3] | [4]

CCCCCCCCCC=CC=O
inactive: [1] | [2] | [3] | [4]

COC(OC)c1ccccc1
inactive: [1] | [2] | [3] | [4]

Cc1ccc2c(c1)OCC(=O)CO2
inactive: [1] | [2] | [3] | [4]

CCc1ccccc1O
inactive: [1] | [2] | [3] | [4]

O=C(O)C1CCC1
inactive: [1] | [2] | [3] | [4]

CCc1ccc(O)cc1
inactive: [1] | [2] | [3] | [4]

C1CCOC1
inactive: [1] | [2] | [3] | [4]

CCCCCCCCOC=O
inactive: [1] | [2] | [3] | [4]

CCSSCC
inactive: [1] | [2] | [3] | [4]

C=C(C)C1CCC(C)C(O)C1 (stereo unspecified)
inactive: [1] | [2] | [3] | [4]

C=C(C)C1CC=C(C)CC1 (stereo unspecified)
inactive: [1] | [2] | [3] | [4]

CCCCCOC(=O)CC
inactive: [1] | [2] | [3] | [4]

CC=CC(=O)C1=C(C)CCCC1(C)C
inactive: [1] | [2] | [3] | [4]

CC1CC=CCCCCCCCCCC(=O)C1 (stereo unspecified)
inactive: [1] | [2] | [3] | [4]

C=C1C2CCC(C2)C1(C)C (stereo unspecified)
inactive: [1] | [2] | [3] | [4]

CC(=O)C1(C)CC2=C(CCCC2(C)C)CC1C (stereo unspecified)
inactive: [1] | [2] | [3] | [4]

COc1cnccn1
inactive: [1] | [2] | [3] | [4]

CCCCCCC(C)O (stereo unspecified)
inactive: [1] | [2] | [3] | [4]

C=CC(=C)CCC=C(C)C
inactive: [1] | [2] | [3] | [4]

CCc1nccnc1CC
inactive: [1] | [2] | [3] | [4]

CNc1ccccc1C(=O)OC
inactive: [1] | [2] | [3] | [4]

CCCCCC(C=O)=Cc1ccccc1
inactive: [1] | [2] | [3] | [4]

CSSSC
inactive: [1] | [2] | [3] | [4]

COc1nccnc1C(C)C
inactive: [1] | [2] | [3] | [4]

CC(=O)OCCc1ccccc1
inactive: [1] | [2] | [3] | [4]

O=C(O)CCCBr
inactive: [5]

CCOC(=O)CC(C)C
inactive: [1] | [2] | [3] | [4]

CCCCOC(=O)CCC
inactive: [5]

CCCC(C)=O
inactive: [5] | [6] | [7] | [8]

CCSCC
inactive: [1] | [2] | [3] | [4]

OCCc1ccccc1
inactive: [1] | [2] | [3] | [4]

OCC=Cc1ccccc1
inactive: [1] | [2] | [3] | [4]

CC1CCCCCCCCCCCCC(=O)C1 (stereo unspecified)
inactive: [9] | [10]

O=C(OCc1ccccc1)c1ccccc1O
inactive: [1] | [2] | [3] | [4]

CCCCCCC(=O)[O-].[H+]
inactive: [5] | [6] | [7] | [8]

CCOC(=O)C(C)CC (stereo unspecified)
inactive: [1] | [2] | [3] | [4]

CCc1ncc(C)nc1CC
inactive: [1] | [2] | [3] | [4]

CCC=CCCC=CC=O
inactive: [1] | [2] | [3] | [4]

O=C(O)CCCCCCCCC(=O)O
inactive: [1] | [2] | [3] | [4]

C=CC(=O)CCCCC
inactive: [1] | [2] | [3] | [4]

CCc1occc(=O)c1O
inactive: [1] | [2] | [3] | [4]

O=c1ccc2ccccc2o1
inactive: [6] | [7]
active: [8]
